Assay results as given in ChEMBL document CHEMBL3098105, “7,7'-Diazaindirubin--a small molecule inhibitor of casein kinase 2 in vitro and in cells” (Bioorg Med Chem, 2014).

What was measured:
Assay type in all cases: functional, cell-based
[1] = tested on: HT-29; experiment: Antiproliferative activity against human HT-29 cells after 3 days by SRB assay; settings: HT-29, 72 h
How it was run: (§1)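 Cells grown at 37 °C, 5% CO2, with 10% heat-inactivated FBS: LXFL529L in RPMI 1640, MCF7 and HT29 in DMEM. Seeded, allowed 24 h growth, then exposed to the drug at various concentrations for 3 days in serum medium. Fixed with TCA for 1 h at 4 °C, stained with 0.4% SRB, eluted in 10 mM Tris pH 10.5, read at 570 nm as % T/C. IC50 taken from dose–response curves of at least three independent experiments.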

[2] = Antiproliferative activity against human LXFL 529L cells after 3 days by SRB assay; settings: 72 h; how it was run: as §1
[3] = tested on: MCF7; experiment: Antiproliferative activity against human MCF7 cells after 3 days by SRB assay; settings: MCF7, 72 h; how it was run: as §1

With `O=C1Nc2ccccc2/C1=C1/Nc2ncccc2C1=O` the IC50 [1] was > 10 µM, the IC50 [2] was 4.4 µM and the IC50 [3] was 5 µM.
With `O=C1Nc2ccccc2/C1=C1/Nc2ccccc2C1=O` [INDIRUBIN] the IC50 [2] was 9.9 µM and the IC50 [3] was 4 µM.
In the case of `O=C1Nc2ncccc2/C1=C1\C(=O)Nc2ncccc21`, the IC50 [1] is reported as > 100 µM, the IC50 [2] is reported as > 100 µM and the IC50 [3] is reported as > 100 µM.
With `O=C1/C(=C2\Nc3ncccc3C2=O)Nc2ncccc21` the IC50 [1] was > 100 µM, the IC50 [2] was > 100 µM and the IC50 [3] was > 100 µM.
In the case of `O=C1Nc2ncccc2/C1=C1/Nc2ccccc2C1=O`, the IC50 [1] is reported as > 10 µM, the IC50 [2] is reported as 2.9 µM and the IC50 [3] is reported as 3 µM.
